How the values were obtained:
[1] = target: Phosphodiesterase 6; assay: Inhibitory activity against phosphodiesterase 6 (PDE6) obtained from canine or bovine retina; format: protein assay
In short: (§1)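 Scintillation proximity assay: fixed enzyme amount with varying inhibitor concentrations; substrate cGMP (3:1 unlabelled to [³H]-labelled) at about 1/3 Km, so that IC50 ≈ Ki. Buffer 20 mM Tris–HCl pH 7.4, 5 mM MgCl2, BSA. Reactions started with enzyme, run 30–60 min at 30 °C, stopped with yttrium silicate SPA beads. Counts converted to % of uninhibited control; IC50 from curve fit.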

[2] = target: T1, cGMP-specific 3',5'-cyclic phosphodiesterase (Homo sapiens, UniProt O76074); assay: Inhibitory activity against phosphodiesterase 5 (PDE5) obtained from human corpus cavernosum tissue; in short: as §1
[3] = target: Dual 3',5'-cyclic-AMP and -GMP phosphodiesterase 11A (Homo sapiens, UniProt Q9HCR9); assay: Inhibitory activity against phosphodiesterase 11 (PDE11) obtained from recombinant Sf9 expression; in short: as §1
[4] = target: T1, cGMP-specific 3',5'-cyclic phosphodiesterase; assay: Selectivity ratio of the compound against PDE6 to that of PED5
[5] = Relative inhibition of PDE11 and PDE5
[6] = Relative inhibitoin of PDE11 and PDE5

Chain of Dual 3',5'-cyclic-AMP and -GMP phosphodiesterase 11A (Q9HCR9 whole entry): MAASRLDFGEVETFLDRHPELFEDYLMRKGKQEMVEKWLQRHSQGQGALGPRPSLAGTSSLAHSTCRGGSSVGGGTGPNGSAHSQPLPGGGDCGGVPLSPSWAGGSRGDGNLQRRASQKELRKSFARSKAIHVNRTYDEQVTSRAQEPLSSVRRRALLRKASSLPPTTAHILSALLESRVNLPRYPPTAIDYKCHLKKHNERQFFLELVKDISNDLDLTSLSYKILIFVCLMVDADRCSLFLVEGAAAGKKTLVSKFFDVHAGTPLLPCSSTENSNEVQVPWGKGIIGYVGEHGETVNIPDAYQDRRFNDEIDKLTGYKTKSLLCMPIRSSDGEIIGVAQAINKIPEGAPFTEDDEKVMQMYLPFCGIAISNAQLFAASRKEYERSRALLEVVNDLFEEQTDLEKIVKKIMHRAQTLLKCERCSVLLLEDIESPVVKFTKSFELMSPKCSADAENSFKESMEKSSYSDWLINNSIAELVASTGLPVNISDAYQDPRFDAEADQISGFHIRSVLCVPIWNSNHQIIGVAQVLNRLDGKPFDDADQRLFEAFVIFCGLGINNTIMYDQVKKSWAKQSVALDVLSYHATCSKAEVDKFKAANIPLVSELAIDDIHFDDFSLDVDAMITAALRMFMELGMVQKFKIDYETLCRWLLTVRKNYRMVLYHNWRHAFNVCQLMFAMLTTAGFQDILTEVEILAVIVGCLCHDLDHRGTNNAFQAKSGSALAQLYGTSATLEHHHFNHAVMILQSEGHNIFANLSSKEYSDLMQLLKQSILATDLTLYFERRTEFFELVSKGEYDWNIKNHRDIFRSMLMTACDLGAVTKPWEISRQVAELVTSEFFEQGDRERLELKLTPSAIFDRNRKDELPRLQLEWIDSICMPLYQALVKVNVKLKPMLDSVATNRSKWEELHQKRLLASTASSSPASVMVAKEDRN

Row | SMILES | IC50 [1] [nM] | IC50 [2] [nM] | IC50 [3] [nM] | Selectivity ratio [4] | Selectivity ratio [5] | Selectivity ratio [6]
1 | CN(C)CCN1CC(=O)N2[C@H](c3ccc4c(c3)OCO4)c3[nH]c4ccccc4c3C[C@@H]2C1=O | 8224 | 134 | 53 |  |  | 
2 | O=C1[C@H]2Cc3c([nH]c4ccccc34)[C@@H](c3ccc4c(c3)OCO4)N2C(=O)CN1[C@H]1CCN(Cc2ccccc2)C1 |  |  | 85 |  |  | 
3 | COCCCN1CC[C@@H](N2CC(=O)N3[C@H](c4ccc5c(c4)OCO5)c4[nH]c5ccccc5c4C[C@@H]3C2=O)C1 | 1340 | 7.1 | 22 | 188 | 3 | 
4 | CN(C)CC(=O)CN1CC[C@@H](N2CC(=O)N3[C@H](c4ccc5c(c4)OCO5)c4[nH]c5ccccc5c4C[C@@H]3C2=O)C1 |  | 19.8 | 48 |  | 2.4 | 
5 | NC(=O)CCN1CC[C@@H](N2CC(=O)N3[C@H](c4ccc5c(c4)OCO5)c4[nH]c5ccccc5c4C[C@@H]3C2=O)C1 | 1601 | 8.4 | 48 | 189 | 5.7 | 
6 | O=C1[C@H]2Cc3c([nH]c4ccccc34)[C@@H](c3ccc4c(c3)OCO4)N2C(=O)CN1[C@@H]1CCN(CCc2cccnc2)C1 | 271 | 1.9 | 2.4 | 144 | 1.3 | 
7 | O=C1[C@H]2Cc3c([nH]c4ccccc34)[C@@H](c3ccc(O)nc3)N2C(=O)CN1[C@@H]1CCN(Cc2ccccc2)C1 |  | 127 | 39 |  |  | 0.3
8 | COc1ccc([C@@H]2c3[nH]c4ccccc4c3C[C@@H]3C(=O)N([C@@H]4CCN(Cc5ccccc5)C4)CC(=O)N23)cc1OC |  | > 1000 | 1000 |  |  | 
9 | O=C1[C@H]2Cc3c([nH]c4ccccc34)[C@@H](c3ccc4c(c3)OCO4)N2C(=O)CN1[C@@H]1CCN(CCC2CC2)C1 | 2660 | 15.7 | 43 | 169 | 2.7 | 
10 | COc1cccc([C@@H]2c3[nH]c4ccccc4c3C[C@@H]3C(=O)N([C@@H]4CCN(Cc5ccccc5)C4)CC(=O)N23)c1 (stereo in doubt; form 2) [listing 1 of 2 here] |  | 15.6 | 11.8 |  |  | 
11 | O=C1[C@H]2Cc3c([nH]c4ccccc34)[C@@H](c3ccc4c(c3)OCO4)N2C(=O)CN1C1CCN(Cc2ccccc2)CC1 | 1619 | 26 |  |  |  | 
12 | CCCN1CC[C@@H](N2CC(=O)N3[C@H](c4ccc5c(c4)OCO5)c4[nH]c5ccccc5c4C[C@@H]3C2=O)C1 | > 10000 | 57 |  | > 175 |  | 
13 | COc1cccc([C@@H]2c3[nH]c4ccccc4c3C[C@@H]3C(=O)N([C@@H]4CCN(Cc5ccccc5)C4)CC(=O)N23)c1 (stereo in doubt; form 2) [listing 2 of 2 here] |  |  |  |  |  | 0.8
14 | O=C1[C@H]2Cc3c([nH]c4ccccc34)[C@@H](c3ccc4c(c3)OCO4)N2C(=O)CN1[C@@H]1CCN(CCc2cnccn2)C1 | 358 | 2 | 4.2 | 181 | 2.1 | 
15 | O=C1[C@H]2Cc3c([nH]c4ccccc34)[C@@H](c3ccc4c(c3)OCO4)N2C(=O)CN1CCN1CCOCC1 | 2966 | 56 |  |  |  | 
16 | COc1cccc([C@@H]2c3[nH]c4ccccc4c3C[C@@H]3C(=O)N([C@@H]4CCN(Cc5ccccc5)C4)CC(=O)N23)c1 (stereo in doubt; form 1) [listing 1 of 2 here] |  |  |  |  |  | 1.5
17 | Cn1ccnc1CCN1CC[C@@H](N2CC(=O)N3[C@H](c4ccc5c(c4)OCO5)c4[nH]c5ccccc5c4C[C@@H]3C2=O)C1 (stereo in doubt; form 2) [listing 1 of 2 here] | 125 | 0.7 | 1.4 |  |  | 

Row | SMILES | IC50 [1] [nM] | IC50 [2] [nM] | IC50 [3] [nM] | Selectivity ratio [4] | Selectivity ratio [5] | Selectivity ratio [6]
18 | O=C(CCN1CC[C@@H](N2CC(=O)N3[C@H](c4ccc5c(c4)OCO5)c4[nH]c5ccccc5c4C[C@@H]3C2=O)C1)N1CCC1 | 846 | 4 | 4.7 | 211 | 1.2 | 
19 | C=CCCN1CC[C@@H](N2CC(=O)N3[C@H](c4ccc5c(c4)OCO5)c4[nH]c5ccccc5c4C[C@@H]3C2=O)C1 |  | 4 |  |  | 3 | 
20 | CCCCCN1CC[C@@H](N2CC(=O)N3[C@H](c4ccc5c(c4)OCO5)c4[nH]c5ccccc5c4C[C@@H]3C2=O)C1 | 1770 | 13.2 | 31 | 134 | 2.3 | 
21 | Cn1ccnc1CCN1CC[C@@H](N2CC(=O)N3[C@H](c4ccc5c(c4)OCO5)c4[nH]c5ccccc5c4C[C@@H]3C2=O)C1 (stereo in doubt; form 1) [listing 1 of 2 here] |  |  |  | 640 | 2.6 | 
22 | CCNC(=O)CCN1CC[C@@H](N2CC(=O)N3[C@H](c4ccc5c(c4)OCO5)c4[nH]c5ccccc5c4C[C@@H]3C2=O)C1 | 620 | 3.6 | 4.3 | 172 | 1.2 | 
23 | CN(C)C(=O)CCN1CC[C@@H](N2CC(=O)N3[C@H](c4ccc5c(c4)OCO5)c4[nH]c5ccccc5c4C[C@@H]3C2=O)C1 | 807 | 2.5 | 4.7 | 316 | 1.9 | 
24 | O=C1[C@H]2Cc3c([nH]c4ccccc34)[C@@H](c3ccc4c(c3)OCO4)N2C(=O)CN1[C@@H]1CCN(CCc2ccccn2)C1 | 226 | 1.5 | 2.01 | 153 | 1.4 | 
25 | COc1ccc([C@@H]2c3[nH]c4ccccc4c3C[C@@H]3C(=O)N([C@@H]4CCN(Cc5ccccc5)C4)CC(=O)N23)cc1 |  | 2.7 | 6.7 |  |  | 2.5
26 | Cc1ccc([C@@H]2c3[nH]c4ccccc4c3C[C@@H]3C(=O)N([C@@H]4CCN(Cc5ccccc5)C4)CC(=O)N23)cc1 |  | 12.8 | 6.5 |  |  | 0.5
27 | O=C1[C@H]2Cc3c([nH]c4ccccc34)[C@@H](c3ccc4c(c3)OCO4)N2C(=O)CN1[C@@H]1CCN(CCc2ncc[nH]2)C1 | 357 | 1.2 | 3.5 | 300 | 2.9 | 
28 | COc1ccc([C@@H]2c3[nH]c4ccccc4c3C[C@@H]3C(=O)N([C@@H]4CCN(Cc5ccccc5)C4)CC(=O)N23)cc1C |  | 132 | 71 |  |  | 0.5
29 | Cn1ccnc1CCN1CC[C@@H](N2CC(=O)N3[C@H](c4ccc5c(c4)OCO5)c4[nH]c5ccccc5c4C[C@@H]3C2=O)C1 (stereo in doubt; form 2) [listing 2 of 2 here] |  |  |  | 173 | 2 | 
30 | Cn1ccnc1CCN1CC[C@@H](N2CC(=O)N3[C@H](c4ccc5c(c4)OCO5)c4[nH]c5ccccc5c4C[C@@H]3C2=O)C1 (stereo in doubt; form 1) [listing 2 of 2 here] | 494 | 0.8 | 2.2 |  |  | 
31 | COc1cccc([C@@H]2c3[nH]c4ccccc4c3C[C@@H]3C(=O)N([C@@H]4CCN(Cc5ccccc5)C4)CC(=O)N23)c1 (stereo in doubt; form 1) [listing 2 of 2 here] |  | 28.6 | 44 |  |  | 
32 | O=C1[C@H]2Cc3c([nH]c4ccccc34)[C@@H](c3ccc4c(c3)OCO4)N2C(=O)CN1[C@@H]1CCN(Cc2ccccc2)C1 | 249 |  | 5.5 |  |  | 
33 | O=C1[C@H]2Cc3c([nH]c4ccccc34)[C@@H](c3ccc4c(c3)OCO4)N2C(=O)CN1C1CN(Cc2ccccc2)C1 |  | 164 | 950 |  |  | 

From ChEMBL document CHEMBL1136701, “Design, synthesis and biological activity of beta-carboline-based type-5 phosphodiesterase inhibitors” (Bioorg Med Chem Lett, 2003)
